Assay results reported in ChEMBL document CHEMBL1811814, “Synthesis and evaluation of indole, pyrazole, chromone and pyrimidine based conjugates for tumor growth inhibitory activities--development of highly efficacious cytotoxic agents” (Eur J Med Chem, 2010).

Assays:
Type in all cases: functional
[1] = tested on: NCI-H322M; assay: Growth inhibition of human NCI-H322M cells
[2] = tested on: HT-29; assay: Growth inhibition of human HT-29 cells
[3] = tested on: MOLT-4; assay: Growth inhibition of human MOLT4 cells
[4] = tested on: SNB-75; assay: Growth inhibition of human SNB75 cells
[5] = tested on: A549; assay: Growth inhibition of human A549 cells
[6] = tested on: MDA-MB-231; assay: Growth inhibition of human MDA-MB-231 cells assessed tumor cell growth at 10^-5 M; design: scale not given: the % may be the effect or the level left
Outline: (§1)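 NCI 60-human-tumor-cell-line panel screen. Each compound was tested at a single concentration of 10^-5 M, and percent growth of tumor cells was recorded for each cell line. Growth inhibition was expressed from these percent-growth values.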

[7] = tested on: NCI-H23; assay: Growth inhibition of human NCI-H23 cells
[8] = tested on: NCI-H522; assay: Growth inhibition of human NCI-H522 cells assessed tumor cell growth at 10^-5 M; design: scale not given: the % may be the effect or the level left; outline: as §1
[9] = tested on: OVCAR-5; assay: Growth inhibition of human OVCAR5 cells assessed tumor cell growth at 10^-5 M; design: scale not given: the % may be the effect or the level left; outline: as §1
[10] = tested on: SK-MEL-5; assay: Growth inhibition of human SK-MEL-5 cells
[11] = tested on: BT-549; assay: Growth inhibition of human BT549 cells
[12] = tested on: CCRF-CEM; assay: Growth inhibition of human CCRF-CEM cells
[13] = tested on: SF-268; assay: Growth inhibition of human SF268 cells
[14] = tested on: UACC-257; assay: Growth inhibition of human UACC257 cells
[15] = tested on: SK-MEL-2; assay: Growth inhibition of human SK-MEL-2 cells
[16] = tested on: OVCAR-3; assay: Growth inhibition of human OVCAR3 cells
[17] = tested on: SNB-19; assay: Growth inhibition of human SNB19 cells assessed tumor cell growth at 10^-5 M; design: scale not given: the % may be the effect or the level left
Outline: (§2)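 Single-dose screen at 10^-5 M across the 60 human tumor cell line panel, run to NCI standards. The value is the percent growth of each cell line in the presence of compound. Compounds active at this dose moved on to five-concentration testing (10^-4 to 10^-8 M).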

[18] = tested on: HCT-15; assay: Growth inhibition of human HCT15 cells
[19] = tested on: TK-10; assay: Growth inhibition of human TK10 cells assessed tumor cell growth at 10^-5 M; design: scale not given: the % may be the effect or the level left; outline: as §2
[20] = tested on: NCI-H226; assay: Growth inhibition of human NCI-H226 cells assessed tumor cell growth at 10^-5 M; design: scale not given: the % may be the effect or the level left; outline: as §1
[21] = tested on: UACC-62; assay: Growth inhibition of human UACC62 cells
[22] = tested on: K562; assay: Growth inhibition of human K562 cells assessed tumor cell growth at 10^-5 M; design: scale not given: the % may be the effect or the level left; outline: as §1
[23] = tested on: ACHN; assay: Growth inhibition of human ACHN cells
[24] = tested on: OVCAR-4; assay: Growth inhibition of human OVCAR4 cells
[25] = tested on: HCC 2998; assay: Growth inhibition of human HCC2998 cells assessed tumor cell growth at 10^-5 M; design: scale not given: the % may be the effect or the level left; outline: as §1
[26] = tested on: IGROV-1; assay: Growth inhibition of human IGROV1 cells assessed tumor cell growth at 10^-5 M; design: scale not given: the % may be the effect or the level left; outline: as §1
[27] = tested on: NCI-H226; assay: Growth inhibition of human NCI-H226 cells
[28] = tested on: HT-29; assay: Growth inhibition of human HT-29 cells assessed tumor cell growth at 10^-5 M; design: scale not given: the % may be the effect or the level left; outline: as §1
[29] = tested on: SNB-75; assay: Growth inhibition of human SNB75 cells assessed tumor cell growth at 10^-5 M; design: scale not given: the % may be the effect or the level left; outline: as §2
[30] = tested on: SW-620; assay: Growth inhibition of human SW620 cells assessed tumor cell growth at 10^-5 M; design: scale not given: the % may be the effect or the level left; outline: as §2
[31] = tested on: SK-OV-3; assay: Growth inhibition of human SKOV3 cells
[32] = tested on: RXF 393; assay: Growth inhibition of human RXF393 cells
[33] = tested on: HOP-62; assay: Growth inhibition of human HOP62 cells
[34] = Growth inhibition of human […] cells assessed tumor cell growth at 10^-5 M; design: scale not given: the % may be the effect or the level left; outline: as §1
[35] = tested on: T47D; assay: Growth inhibition of human T47D cells
[36] = tested on: M14; assay: Growth inhibition of human M14 cells assessed tumor cell growth at 10^-5 M; design: scale not given: the % may be the effect or the level left; outline: as §1
[37] = tested on: COLO 205; assay: Growth inhibition of human COLO205 cells assessed tumor cell growth at 10^-5 M; design: scale not given: the % may be the effect or the level left; outline: as §1
[38] = tested on: SF-268; assay: Growth inhibition of human SF268 cells assessed tumor cell growth at 10^-5 M; design: scale not given: the % may be the effect or the level left; outline: as §1
[39] = tested on: UACC-62; assay: Growth inhibition of human UACC62 cells assessed tumor cell growth at 10^-5 M; design: scale not given: the % may be the effect or the level left; outline: as §2
[40] = tested on: 786-0; assay: Growth inhibition of human 786-0 cells
[41] = tested on: NCI-H23; assay: Growth inhibition of human NCI-H23 cells assessed tumor cell growth at 10^-5 M; design: scale not given: the % may be the effect or the level left; outline: as §1
[42] = tested on: SF-539; assay: Growth inhibition of human SF539 cells
[43] = tested on: MDA-MB-435; assay: Growth inhibition of human MDA-MB-435 cells assessed tumor cell growth at 10^-5 M; design: scale not given: the % may be the effect or the level left; outline: as §1
[44] = Growth inhibition of human Hs 578T cells assessed tumor cell growth at 10^-5 M; design: scale not given: the % may be the effect or the level left; outline: as §1
[45] = tested on: NCI-H322M; assay: Growth inhibition of human NCI-H322M cells assessed tumor cell growth at 10^-5 M; design: scale not given: the % may be the effect or the level left; outline: as §1
[46] = tested on: SK-MEL-2; assay: Growth inhibition of human SK-MEL-2 cells assessed tumor cell growth at 10^-5 M; design: scale not given: the % may be the effect or the level left; outline: as §1
[47] = tested on: BT-549; assay: Growth inhibition of human BT549 cells assessed tumor cell growth at 10^-5 M; design: scale not given: the % may be the effect or the level left; outline: as §1
[48] = tested on: SR; assay: Growth inhibition of human SR cells
[49] = tested on: 786-0; assay: Growth inhibition of human 786-0 cells assessed tumor cell growth at 10^-5 M; design: scale not given: the % may be the effect or the level left; outline: as §1
[50] = tested on: IGROV-1; assay: Growth inhibition of human IGROV1 cells
Outline: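 Follow-up panel testing at five concentrations (10^-4, 10^-5, 10^-6, 10^-7 and 10^-8 M) across the 60 human tumor cell lines. GI50 was obtained for each line from the concentration-response data, with the panel average GI50 also reported.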

[51] = Growth inhibition of human Hs 578T cells
[52] = read-out: LC50 (the source's name)

In the case of CC1=NN(c2cccc(Cl)c2)C(=O)/C1=C\C=C\c1ccccc1, the GI50 [1] is reported as 28.1 µM, the CC50 [1, 52] is reported as > 100 µM and the GI50 [2] is reported as 2.9 µM. The CC50 [2, 52] was > 100 µM, the GI50 [3] was 3.1 µM and the LC50 [3] was > 100 µM. For the same compound, the GI50 [4] was 7 µM, the CC50 [4, 52] was > 100 µM and the GI50 [5] was 16.2 µM. The CC50 [5, 52] was > 100 µM, the Activity [6] was 13.67% and the GI50 [7] was 2.3 µM. For the same compound, the LC50 (concentration killing 50% of cells) [7] was > 100 µM, the Activity [8] was 34.37% and the Activity [9] was 143.86%. For the same compound, the GI50 [10] was 2.2 µM, the CC50 [10, 52] was 20.8 µM and the GI50 [11] was 1.6 µM. The CC50 [11, 52] was 6.1 µM, the GI50 [12] was 3.1 µM and the CC50 [12, 52] was > 100 µM. For the same compound, the GI50 [13] was 2.3 µM, the CC50 [13, 52] was > 100 µM and the GI50 [14] was 2.1 µM. The CC50 [14, 52] was > 100 µM, the GI50 [15] was 3.8 µM and the CC50 [15, 52] was > 100 µM. For the same compound, the GI50 [16] was 2.1 µM, the CC50 [16, 52] was 8.9 µM and the Activity [17] was 37.51%. For the same compound, the GI50 [18] was 2.2 µM, the CC50 [18, 52] was > 100 µM and the Activity [19] was 44.8%. The Activity [20] was 3.87%, the GI50 [21] was 1.7 µM and the CC50 [21, 52] was 8.5 µM. It also gave an Activity [22] of 76.92%, a GI50 [23] of 1.7 µM and a CC50 [23, 52] of 6.1 µM. For the same compound, the GI50 [24] was 3.3 µM, the CC50 [24, 52] was > 100 µM and the Activity [25] was 30.87%. It also gave an Activity [26] of 45.54%, a GI50 [27] of 2.6 µM and a CC50 [27, 52] of 64.5 µM. For the same compound, the Activity [28] was -29.51%, the Activity [29] was 62.01% and the Activity [30] was 1.26%. The GI50 [31] was 3.2 µM, the CC50 [31, 52] was > 100 µM and the GI50 [32] was 2.1 µM. For the same compound, the CC50 [32, 52] was 7.2 µM, the GI50 [33] was 3.1 µM and the CC50 [33, 52] was 57.5 µM. For the same compound, the Activity [34] was 15.38%, the GI50 [35] was 2.2 µM and the CC50 [35, 52] was > 100 µM. The Activity [36] was 14.42%, the Activity [37] was 11.57% and the Activity [38] was 75.5%. For the same compound, the Activity [39] was 28.21%, the GI50 [40] was 2.1 µM and the CC50 [40, 52] was 10.2 µM. For the same compound, the Activity [41] was 26.27%, the GI50 [42] was 2.5 µM and the CC50 [42, 52] was > 100 µM. It also gave an Activity [43] of 13.63%, an Activity [44] of 132.74% and an Activity [45] of 111.8%. It also gave an Activity [46] of 74.62%, an Activity [47] of 78.36% and a GI50 [48] of 2.3 µM. For the same compound, the CC50 [48, 52] was > 100 µM, the Activity [49] was 35.48% and the GI50 [50] was 1.6 µM. For the same compound, the CC50 [50, 52] was 16.5 µM, the GI50 [51] was 1.6 µM and the CC50 [51, 52] was > 100 µM.
